Measured values: ChEMBL document CHEMBL1671840, “Design, Synthesis, and Preclinical Characterization of the Selective Androgen Receptor Modulator (SARM) RAD140” (ACS Med Chem Lett, 2011)
Calls of active or inactive are those of the source. The rule behind the calls is not given here.

Key:
[1] = Oral bioavailability in rat; assay type: ADME, organism-based; conditions: in vivo
Androgen receptor = target: T1, Androgen receptor (Homo sapiens, UniProt P10275); assay: Displacement of fluorescent-tagged R1881 from androgen receptor after 4 hrs by fluorometric assay
T1 sequence (P10275 whole entry): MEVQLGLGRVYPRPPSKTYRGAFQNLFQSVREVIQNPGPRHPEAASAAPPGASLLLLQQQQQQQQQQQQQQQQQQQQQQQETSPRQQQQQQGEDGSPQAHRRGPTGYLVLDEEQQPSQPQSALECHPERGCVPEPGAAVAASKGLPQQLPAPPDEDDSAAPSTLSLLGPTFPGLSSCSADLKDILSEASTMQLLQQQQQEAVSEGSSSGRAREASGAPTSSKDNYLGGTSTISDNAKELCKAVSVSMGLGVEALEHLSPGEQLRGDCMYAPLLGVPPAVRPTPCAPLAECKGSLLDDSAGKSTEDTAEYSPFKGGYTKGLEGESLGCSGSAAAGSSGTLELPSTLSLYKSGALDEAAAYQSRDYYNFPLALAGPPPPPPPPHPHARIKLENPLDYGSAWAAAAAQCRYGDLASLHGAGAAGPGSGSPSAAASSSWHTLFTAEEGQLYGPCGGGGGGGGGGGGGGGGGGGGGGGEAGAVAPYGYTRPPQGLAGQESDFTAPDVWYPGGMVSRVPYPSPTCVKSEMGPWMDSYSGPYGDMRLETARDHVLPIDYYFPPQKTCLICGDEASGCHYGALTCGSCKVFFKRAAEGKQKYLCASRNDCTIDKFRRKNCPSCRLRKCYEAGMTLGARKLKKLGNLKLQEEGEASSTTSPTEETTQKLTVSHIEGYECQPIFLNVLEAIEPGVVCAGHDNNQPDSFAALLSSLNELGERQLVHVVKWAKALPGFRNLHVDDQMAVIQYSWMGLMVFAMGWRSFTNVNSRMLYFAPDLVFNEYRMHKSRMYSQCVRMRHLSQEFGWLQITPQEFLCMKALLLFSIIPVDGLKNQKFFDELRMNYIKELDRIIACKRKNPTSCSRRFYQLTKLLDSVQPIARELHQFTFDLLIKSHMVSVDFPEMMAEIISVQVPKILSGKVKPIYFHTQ

Progesterone receptor = target: T2, Progesterone receptor (Homo sapiens, UniProt P06401); assay: Binding affinity to progesterone receptor
T2 sequence (P06401 whole entry): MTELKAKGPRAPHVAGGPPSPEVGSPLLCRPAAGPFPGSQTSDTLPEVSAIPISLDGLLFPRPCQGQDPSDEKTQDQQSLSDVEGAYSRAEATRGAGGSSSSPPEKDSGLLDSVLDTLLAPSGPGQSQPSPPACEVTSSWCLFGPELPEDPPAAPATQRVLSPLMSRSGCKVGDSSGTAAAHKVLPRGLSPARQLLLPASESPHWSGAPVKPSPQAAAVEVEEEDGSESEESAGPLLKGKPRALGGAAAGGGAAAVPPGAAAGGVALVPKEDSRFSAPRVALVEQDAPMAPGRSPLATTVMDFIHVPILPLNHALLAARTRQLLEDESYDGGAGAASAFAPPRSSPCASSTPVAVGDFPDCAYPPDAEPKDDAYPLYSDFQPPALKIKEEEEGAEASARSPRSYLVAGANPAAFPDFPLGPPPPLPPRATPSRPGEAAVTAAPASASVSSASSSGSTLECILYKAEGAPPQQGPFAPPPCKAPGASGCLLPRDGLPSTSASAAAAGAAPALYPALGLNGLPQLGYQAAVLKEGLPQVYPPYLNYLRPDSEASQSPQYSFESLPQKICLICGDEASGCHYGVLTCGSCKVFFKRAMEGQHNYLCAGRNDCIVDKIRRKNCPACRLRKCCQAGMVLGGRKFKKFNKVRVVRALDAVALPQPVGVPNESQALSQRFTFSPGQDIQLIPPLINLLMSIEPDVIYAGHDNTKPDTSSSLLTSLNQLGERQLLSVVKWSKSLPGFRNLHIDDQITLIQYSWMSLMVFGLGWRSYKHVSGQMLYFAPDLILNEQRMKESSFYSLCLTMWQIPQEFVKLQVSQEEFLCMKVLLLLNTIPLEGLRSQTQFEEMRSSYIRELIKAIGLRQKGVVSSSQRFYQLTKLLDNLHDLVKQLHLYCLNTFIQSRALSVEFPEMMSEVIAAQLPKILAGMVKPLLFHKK

[2] = Half life in rat microsomes; assay type: ADME, Microsome
Cynomolgus monkey [3] = assay: Androgenic activity in cynomolgus monkey assessed as increase of body weight at 1 mg/kg, po qd for 28 days; assay type: functional, organism-based; design: dose 1 mg/kg; conditions: Macaca fascicularis
In short: (§1)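 Monkeys in groups of 3, grouped from day -21 and weighed at each time point. Oral dosing at 0.01, 0.1 or 1 mg/kg for 28 days, then 21 days off-dose. Each animal's weight change over the pre-dose weeks served as baseline; baseline-subtracted change from day -1 to day 29 was tested statistically.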

Cynomolgus monkey [4] = assay: Androgenic activity in cynomolgus monkey assessed as effect on lean tissue weight at up to 1 mg/kg, po qd for 28 days measured after 24 hrs of last post dose; assay type: functional, organism-based; design: dose 1 mg/kg; conditions: Macaca fascicularis
In short: (§2)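 Monkeys, 3 per group, dosed orally at 0.01, 0.1 or 1 mg/kg for 28 days. DEXA scans on day -2 and day 29 gave fat and lean tissue mass. Mean change per group, with SD.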

Rattus norvegicus [5] = assay: Androgenic activity in castrated immature rat assessed as increase of levator ani bulbocavernosus muscle weight at 0.03 mg/kg, po qd for 11 days; assay type: functional, organism-based; design: dose 0.03 mg/kg; conditions: Muscle tissue
Rattus norvegicus [6] = assay: Androgenic activity in young intact rat assessed as increase of levator ani bulbocavernosus muscle weight at 0.5 mg/kg, sc qd for 11 days; assay type: functional, organism-based; design: dose 0.5 mg/kg; conditions: Muscle tissue
Rattus norvegicus [7] = assay: Androgenic activity in young intact rat assessed as increase of levator ani bulbocavernosus muscle weight at 0.1 mg/kg, po qd for 11 days; assay type: functional, organism-based; design: dose 0.1 mg/kg; conditions: Muscle tissue
[8] = Oral bioavailability in monkey; assay type: ADME, organism-based, Macaca mulatta; conditions: rhesus monkey, in vivo
Rattus norvegicus [9] = assay: Androgenic activity in young intact rat assessed as increase of prostate weight at 0.5 mg/kg, sc qd for 11 days; assay type: functional, organism-based; design: dose 0.5 mg/kg; conditions: Prostate gland
Rattus norvegicus [10] = assay: Androgenic activity in young intact rat assessed as increase of prostate weight at 30 mg/kg, po qd for 11 days; assay type: functional, organism-based; design: dose 30 mg/kg; conditions: Prostate gland
Rattus norvegicus [11] = assay: Androgenic activity in castrated immature rat assessed as increase of levator ani bulbocavernosus muscle weight at 0.3 mg/kg, po qd for 11 days; assay type: functional, organism-based; design: dose 0.3 mg/kg; conditions: Muscle tissue
Rattus norvegicus [12] = assay: Androgenic activity in young intact rat assessed as increase of levator ani bulbocavernosus muscle weight at 0.3 mg/kg, po qd for 11 days; assay type: functional, organism-based; design: dose 0.3 mg/kg; conditions: Muscle tissue
[13] = Half life in human microsomes; assay type: ADME, Microsome
Cynomolgus monkey [14] = assay: Androgenic activity in cynomolgus monkey assessed as effect on fat mass at up to 1 mg/kg, po qd for 28 days measured after 24 hrs of last post dose; assay type: functional, organism-based; design: dose 1 mg/kg; conditions: Macaca fascicularis; in short: as §2
Cynomolgus monkey [15] = assay: Androgenic activity in cynomolgus monkey assessed as increase of body weight at 0.1 mg/kg, po qd for 28 days; assay type: functional, Macaca fascicularis; in short: as §1
[16] = Half life in monkey microsomes; assay type: ADME, Macaca mulatta, Microsome; conditions: rhesus monkey

| SMILES | bioavailability [1] [%] | Ki (Androgen receptor) [µM] | IC50 (Progesterone receptor) [µM] | half-life [2] [h] | Activity (Cynomolgus monkey [3]) | Activity (Cynomolgus monkey [4]) | Activity (Rattus norvegicus [5]) | Activity (Rattus norvegicus [6]) | Activity (Rattus norvegicus [7]) | bioavailability [8] [%] | Activity (Rattus norvegicus [9]) | Activity (Rattus norvegicus [10]) | Activity (Rattus norvegicus [11]) | Activity (Rattus norvegicus [12]) | half-life [13] [h] | Activity (Cynomolgus monkey [14]) | Activity (Cynomolgus monkey [15]) [%] | half-life [16] [h] |
| --- | --- | --- | --- | --- | --- | --- | --- | --- | --- | --- | --- | --- | --- | --- | --- | --- | --- | --- |
| Cc1c(N[C@@H](c2nnc(-c3ccccc3)o2)[C@H](C)O)ccc(C#N)c1Cl | < 5 | – | – | – | – | – | – | – | – | – | – | – | – | – | – | – | – | – |
| Cc1c(N[C@@H](c2nnc(-c3ccc(C#N)cc3)o2)[C@H](C)O)ccc(C#N)c1Cl [RAD-140] | 27 | 0.007 | 0.75 | > 2 | Active | inactive | Active | Active | Active | 65 | Active | inactive | Active | Active | > 2 | inactive | 10 | > 2 |
